# Screening data (PubChem)
# MrgX1 allo act – human MrgX1 positive allosteric modulation, primary screen; 310,000 compounds, 0.63% hits; B-score at 10 µM; Q96LB2; MrgX1-HEK293, Fluo-4 calcium flux, FDSS; hits give high values;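 active = plate-corrected calcium response at least 3 library SD above typical, normal starting fluorescence, not activating the receptor alone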;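 also: compound read alongside a low EC10 to EC30 dose of BAM8-22 agonist; peak minus trough fluorescence over baseline measured at the second addition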
# MrgX1 antagonist – blocks BAM8-22 activation of human MrgX1 receptor. Q96LB2. MRGX1-HEK293 calcium flux, Fluo-4, BAM8-22 antagonism; hits give low values. B-score at 10 µM. 310,000 compounds, 1.3% hits;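 active = calcium-response B-score plate-corrected more than 3 library SD below zero, starting fluorescence within 5 deviations, no agonist response on first addition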;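 also: peak minus trough fluorescence over baseline after final BAM8-22 challenge near maximal dose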
# MrgX1 ag – agonists of human MrgX1 receptor | MrgX1-HEK293 cells, Fluo-4 calcium fluorescence, agonist mode; hits give high values | Q96LB2 | 310,000 compounds, 0.44% hits | B-score at 10 µM;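 active = calcium response B-score plate-corrected fluorescence ratio at least 3 library SD, with starting fluorescence B-score inside 5 SD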
#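 System – MrgX1-expressing HEK293 cells · Incubation – cells plated overnight, dye loaded 0.5 h 37 °C, 0.5 h room temperature · Technique – kinetic Fluo-4 NW fluorescence of intracellular calcium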
# RGS4 pot – potentiators or activators of RGS4 | HEK293 M3R/inducible RGS4, carbachol calcium flux Fluo4; hits give low values | B-score at 10 µM | 310,000 compounds, 0.92% hits;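 active = B-score of the integrated calcium signal more than 4 SD below the library mean, with starting fluorescence not abnormally high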;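 also: negative B-score means reduced calcium response which marks RGS4 activation or potentiation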
#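 Assay system: HEK293 FlpIn-TREx cells, stable M3R, doxycycline-inducible RGS4 / Probe or stimulus: carbachol, ECmax concentration / Times: overnight RGS4 induction, 30 min dye load 37 °C, 20 min compound RT / Signal: kinetic calcium fluorescence imaging with Fluo4-AM dye, 2 µM / Measure: Agonist-evoked peak-minus-minimum fluorescence over baseline, integrated ratio, B score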
# RGS4 inh – human RGS4 inhibition; P49798; HEK293 M3R/RGS4 inducible, Fluo-4 calcium flux; hits give high values; triggered by carbachol at its EC20; B-score at 10 µM; 310,000 compounds, 0.45% hits; AID 463165;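 active = B-score, a plate-corrected calcium signal, over three deviations above library mean, with baseline fluorescence within five deviations of library mean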;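 also: RGS4 expression induced by doxycycline in cells with stable M3 receptor; B-score is computed from the integrated fluorescence ratio over baseline after carbachol; higher B-score means a larger calcium signal and so more RGS4 inhibition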
# Target sequence (P49798 whole entry, looked up): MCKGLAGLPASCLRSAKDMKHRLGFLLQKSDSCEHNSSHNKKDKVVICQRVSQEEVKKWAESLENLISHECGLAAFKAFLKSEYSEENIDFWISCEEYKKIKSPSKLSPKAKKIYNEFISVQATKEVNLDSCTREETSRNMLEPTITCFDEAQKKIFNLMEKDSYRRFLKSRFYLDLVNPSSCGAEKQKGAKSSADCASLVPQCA
# RGS4 inh valid – RGS4 inhibitor validation | shares compounds with RGS4 inh | HEK293 M3R/RGS4, carbachol calcium Fluo-4 fluorescence; carbachol added at its EC20; 0 = buffer wells, 100 = carbachol control | calcium response, % at 10 µM | 1,700 compounds, 65% hits | AID 492999;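 active = duplicate-averaged calcium response above the buffer-only control mean plus 5 SD of those controls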;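 also: integrated fluorescence ratio F max minus min over baseline F0; higher response in RGS4-induced cells means RGS4 inhibition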
# RGS4 uninduced – non-induced cell nonspecific activity of RGS4 inhibitors; activity (percent), % at 10 µM; HEK293 M3R non-induced, carbachol calcium Fluo-4; submaximal (EC20) carbachol stimulus; buffer wells 0%, carbachol control wells 100%; 1,900 compounds, 20% hits; AID 493000; shares compounds with RGS4 inh; call rule not given here;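 also: RGS4 induction absent so cells express M3R without RGS4; higher means more calcium signal and flags a non-specific hit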
# M3R basal Ca ctr – second counter-screen for RGS4 inhibitors: non-induced cells without carbachol; shares compounds with RGS4 inh; AID 493001; 1,900 compounds, 22% hits; HEK293 M3R/RGS4 non-induced, Fluo-4 calcium, no carbachol; normalised: buffer wells 0%, carbachol wells 100%; calcium response (agonist-mode artifact), % at 10 µM;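 active = duplicate-averaged calcium rise in uninduced cells above buffer wells' mean plus 5 SD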
# Active calls of the source: *; i = inactive; nt = no result shown. Rows were chosen to be rich in hits. Some 3.5% of all compounds tested hit in one or more screens of this group.
SMILES,MrgX1 allo act,MrgX1 antagonist,MrgX1 ag,RGS4 pot,RGS4 inh,RGS4 uninduced,M3R basal Ca ctr,others
COc1ccccc1/C=C/C(=O)OCC(=O)NCc1ccco1,i,i,i,i,i,nt,nt,
Fc1ccc(-c2[nH]ncc2CN2CCN(c3ccc(F)cc3)CC2)cc1,i,i,i,i,6.89*,49.5%*,i,RGS4 inh valid=22.0%*
CC1=NN(Cc2ccccc2)C(=O)C1C(c1ccccc1)C(C#N)C#N (centres undefined),i,i,i,i,i,i,i,RGS4 inh valid=i
Cc1cc(-n2c(C)c3c(C)nnc(C)c3c2C)ccc1N,i,i,i,i,i,nt,nt,
O=C(CCN1CCN(c2ccc([N+](=O)[O-])cc2)CC1)c1ccc(Cl)cc1,i,i,i,i,i,nt,nt,
